Measured values of several laboratories.
Compare with care: the assays were run in different laboratories.
Target: Serine/threonine-protein kinase STK11 (STK11, Homo sapiens, UniProt Q15831)
Residues used in one study (Q15831 1-433): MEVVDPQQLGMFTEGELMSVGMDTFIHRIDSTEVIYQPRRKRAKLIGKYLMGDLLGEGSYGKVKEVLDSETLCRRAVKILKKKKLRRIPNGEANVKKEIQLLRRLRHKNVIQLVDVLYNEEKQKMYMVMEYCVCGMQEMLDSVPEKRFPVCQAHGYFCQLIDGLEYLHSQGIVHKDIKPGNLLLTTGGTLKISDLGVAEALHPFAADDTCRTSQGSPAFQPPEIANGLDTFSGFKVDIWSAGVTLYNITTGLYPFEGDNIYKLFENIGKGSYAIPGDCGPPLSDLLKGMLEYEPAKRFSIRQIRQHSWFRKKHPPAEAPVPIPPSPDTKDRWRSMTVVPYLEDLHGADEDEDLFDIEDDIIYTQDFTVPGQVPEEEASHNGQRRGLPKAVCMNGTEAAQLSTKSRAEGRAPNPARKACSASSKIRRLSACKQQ

Structure (SMILES) | read-out | mode | technique | concentration | endpoint | result
COc1cc2ncnc(Nc3ccc(F)c(Cl)c3)c2cc1OCCCN1CCOCC1 | cell-free assay |  |  | 0.5 µM | remaining signal | 106%
C[C@@H]1CN(c2cc(-c3nn(C)c4ccc(OC5(C)CC5)cc34)ncn2)C[C@H](C)O1 | cell-free assay |  | competition with immobilised ligand | 1 µM | remaining binding | 94%
CCCOc1ccc(OC)c(F)c1C(=O)c1ccc(C(=O)N[C@@H]2CNC[C@H]2NC(=O)c2ccc3[nH]ncc3c2)cc1 | enzyme activity | inhibitor |  | 10 µM | remaining activity | 92%
CN(c1nccc(-c2cnn3ncccc23)n1)C1CC1 | cell-free assay |  |  | 1 µM | remaining signal | 100%
CCN(CC)c1ccc(C2=NNC(=O)CC2C)cc1[N+](=O)[O-] (stereo not shown) | enzyme activity | inhibitor |  | 10 µM | remaining activity | 91%
Cc1ccc(NC(=O)c2ccc(CN3CCN(C)CC3)cc2)cc1Nc1nc(-c2cccnc2)cs1 | cell-free assay |  |  | 0.5 µM | remaining signal | 102%
N#CC1(c2ccccn2)CCN(Cc2cc(C(=O)N3CCCC3)c(=O)n3ccccc23)CC1 | cell-free assay |  | competition with immobilised ligand | 1 µM | remaining binding | 77%
Cc1ccc(Nc2nccc(N(C)c3ccc4c(C)n(C)nc4c3)n2)cc1S(N)(=O)=O | enzyme activity | inhibitor |  | 0.3 µM | inhibition | -6%
Cn1nc(C(F)(F)F)cc1-c1cnc(N2CCc3cc(S(=O)(=O)Nc4c(F)cc(Cl)cc4F)cc(N4CCCC4=O)c32)nc1 | cell-free assay |  | competition with immobilised ligand | 1 µM | remaining binding | 100%
Nc1ncnc2occ(-c3ccc(NC(=O)Nc4cc(C(F)(F)F)ccc4F)cc3)c12 | cell-free assay | inhibitor |  | 20 µM | remaining signal | 99%
CCCCN(CCCC)C(=O)CN1C[C@@H](c2cc(OC)c3c(c2)OCO3)[C@H](C(=O)O)[C@H]1CC(C)(C)CCC | cell-free assay |  | competition with immobilised ligand | 1 µM | remaining binding | 82.2%
Cn1c(=O)n(-c2ccc(C(C)(C)C#N)cc2)c2c3cc(-c4cnc5ccccc5c4)ccc3ncc21 | enzyme activity | inhibitor |  | 10 µM | remaining activity | 105%
FC(F)(F)c1ccc2c(c1)nc(-c1cccnc1)n2C1CC1 | cell-free assay |  | competition with immobilised ligand | 1 µM | remaining binding | 100%
FC(F)(F)Oc1cccc(-c2cnc3ccc(-c4ccncc4)nn23)c1 | enzyme activity | inhibitor | radiometric | 1 µM | activity vs control | 89%
COc1cc(Nc2cnc(C#N)c(O[C@H](C)CN(C)C)n2)ncc1-c1cnn(C)c1 | enzyme activity | inhibitor | radiometric | 1 µM | remaining activity | 96%
O=c1nc(-c2ccccn2)sc2ccccc12 | binding |  | competition with immobilised ligand | 1 µM | remaining binding | 79%
Cc1cnc(NC2CCOCC2)nc1-n1cnc(C(=O)NC(CN)c2cc(F)cc(Cl)c2)c1 (stereo not shown) | enzyme activity | inhibitor | radiometric | 1 µM | remaining activity | 104%
CC(C)c1ccc(NC(=O)c2cccs2)c(-c2nc3ccccc3[nH]c2=O)c1 | enzyme activity | inhibitor |  | 1 µM | activity vs control | 76%
CS(=O)(=O)c1cc(C2(NC(=O)c3cncc4c3cnn4-c3ccc(F)cc3)CC2)ccn1 | cell-free assay |  | competition with immobilised ligand | 1 µM | remaining binding | 100%
CN1CC(Oc2cnc(C#N)cc2-c2ccn3nc(NC(=O)C4CC4)cc3c2)C1 | enzyme activity | inhibitor |  | 1 µM | inhibition | -2%
CCN(CC)CCNC(=O)c1c(C)[nH]c(/C=C2\C(=O)Nc3ccc(F)cc32)c1C | enzyme activity | inhibitor |  | 0.3 µM | inhibition | -11%
Cc1ccc(C(=O)NCc2ccsc2)cc1C#Cc1cn(C(C)C)c2ncnc(N)c12 | enzyme activity | inhibitor |  | 1 µM | activity vs control | 94%
CCC(=O)N[C@H]1CC[C@@H](C(=O)N(C)c2ccc(-c3nc4ccccc4o3)cc2)C1 | cell-free assay |  | competition with immobilised ligand | 1 µM | remaining binding | 100%
O=C1Nc2ccc(Cl)cc2C1=Cc1cc(Cl)c(O)c(Cl)c1 | cell-free assay |  |  | 0.5 µM | remaining signal | 93.1%
O=C(Nc1cnn(-c2csc(C(=O)NC3COC3)c2)c1)Nc1ccccc1Cl | enzyme activity | inhibitor |  | 5 µM | remaining activity | 118%
